Source: PubChem
TNAP inh hiacc: TNAP (human) inhibition, high acceptor; P05186; purified TNAP, CDP-star luminescence, 1 M DEA; inhibition, % at 20 µM; actives 0.03% (n = 200,000); AID 1135;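 active means over 50% inhibition of tissue-nonspecific alkaline phosphatase at 20 µM in the single-dose screen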;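 further: plate controls were DMSO wells for no effect and EDTA-quenched wells as full inhibition for full effect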
Target sequence (P05186 whole entry, looked up): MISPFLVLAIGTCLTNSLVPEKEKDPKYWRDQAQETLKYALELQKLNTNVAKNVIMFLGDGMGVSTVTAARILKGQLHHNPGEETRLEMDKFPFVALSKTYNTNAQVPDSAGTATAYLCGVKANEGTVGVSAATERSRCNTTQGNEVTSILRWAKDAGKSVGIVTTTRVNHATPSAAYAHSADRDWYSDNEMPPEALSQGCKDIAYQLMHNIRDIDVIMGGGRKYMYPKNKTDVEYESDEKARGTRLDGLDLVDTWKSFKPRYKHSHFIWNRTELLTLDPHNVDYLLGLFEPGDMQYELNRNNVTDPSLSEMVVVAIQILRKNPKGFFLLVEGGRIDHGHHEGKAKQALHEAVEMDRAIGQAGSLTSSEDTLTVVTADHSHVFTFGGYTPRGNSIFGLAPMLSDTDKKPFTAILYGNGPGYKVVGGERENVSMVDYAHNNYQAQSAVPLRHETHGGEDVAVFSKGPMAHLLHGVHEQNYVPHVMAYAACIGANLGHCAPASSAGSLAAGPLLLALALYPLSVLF
BB579 growth dn: yeast BB579 growth reduction in restrictive medium | S. cerevisiae BB579 growth, OD615, 48 h | inhibition, % at 10 µM | actives 0.51% (n = 140,000) | AID 804;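 active means inhibition above a set limit, 3 SD over the mean compound inhibition, cut at about 44% in these data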
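System: Saccharomyces cerevisiae DeaD strain BB579, replicative lifespan model yeast. Buffer or medium: restrictive glucose-based CSMM-D medium. Doses: one dose, 10 µM compound with 0.25% DMSO. Timing: 4 h preincubation and 48 h exposure at 30 °C. Detection: turbidity as optical density at 615 nm. Benchmarks: amphotericin B 10 µg/mL, positive.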
Yeast life ext: extends the lifespan of yeast | S. cerevisiae growth with nicotinamide, OD615; deaD strain in restrictive glucose medium | actives 0.68% (n = 130,000) | inhibition of the nicotinamide effect, % at 10 µM;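 active means inhibition above a set limit, placed 3 SD over the median of all compounds, cut at about 26% in these data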;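 further: 0% = nicotinamide-treated wells and 100% = cells grown without nicotinamide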
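Material: Modified budding yeast, DeaD strain | Medium: Restrictive glucose medium | Probe or stimulus: 1.5 mM nicotinamide | Dosing: Single dose 10 µM compound, 0.25% DMSO | Times: 48 h at 30 °C | Technique: OD615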
RAM network inh: yeast RAM network inhibition. S. cerevisiae dse1pr::URA3 reporter, 5-FOA growth OD615, 2 d; analog-sensitive cbk1-as2 kinase mutant strain. actives 1.8% (n = 190,000). inhibition, % at 50 µM;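 active means inhibition above a set limit, 3 SD over mean compound inhibition, cut at about 8.4% in these data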;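 further: 0% = DMSO-only wells with no growth and 100% = 10 µM 1-NA-PP1 full growth; inhibition rescues growth on 5-FOA so higher OD means more RAM inhibition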
TNAP act hi DEA: activators of human TNAP at high phosphate acceptor concentration; P05186; purified TNAP, CDP-star luminescence, 1 M DEA, 30 min; hits give high values; 0 = EDTA background, 1 = DMSO-only activity; activation factor at 20 µM; 200,000 tested, under 10 active; AID 1136;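 active means activation factor at least 2 at 20 µM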
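system = human TNAP | amount = enzyme diluted 1/800 final | reagent = 100 µM CDP-star substrate | signal = luminescent substrate turnover signal | dosing = one dose, 20 µM | benchmarks = EDTA negative control, DMSO positive control | measure = activation factor | timing = 30 min reaction, room temperature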
TNAP inh no acc: inhibitors of human TNAP without phosphate acceptor | inhibition, % at 20 µM | actives 0.26% (n = 200,000) | purified TNAP, CDP-star luminescence, 30 min;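 active means tissue-nonspecific alkaline phosphatase inhibition above about 50% at 20 µM in the single-dose screen, limit read from the data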;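 further: 0% = DMSO negative control and 100% = EDTA positive control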
* marks the source's active call; other numbers are inactive results; nt = not tested or not shown. This is a sample that favours compounds with a hit; in the whole collection about 2.8% have one here.

SMILES	TNAP inh hiacc	BB579 growth dn	Yeast life ext	RAM network inh	TNAP act hi DEA	TNAP inh no acc
CCc1ccc(C2NC(=S)NC3=C2C(=O)N(c2ccccc2OC)C(c2ccc(CC)cc2)N3)cc1 (stereo unspecified)	-7	53*	-18	1	1.1	1
OC(CCN1CCOCC1)(c1ccc(Cl)cc1)C1CCCCC1 (stereo unspecified)	-2	-17	1	0	1	-5
Cc1ccc(S(=O)(=O)N(C)C)cc1NC(=O)COC(=O)/C=C/c1ccc2c(c1)OCO2	-2	nt	nt	9.3*	1	-9
COc1ccc(CN2C(=O)/C(=C/c3ccncc3)SC2=S)cc1	3	-33	48*	-2	1	11
CN(Cc1cnccn1)Cc1cn(Cc2ccccc2)nc1-c1ccc2c(c1)OCO2	-3	nt	nt	-1	1	-7
O=C(Nc1cccc(OC(=O)c2cccnc2)c1)c1cccnc1	-4	-50	-5	1	1	6
CC(C)CC(C(=O)NC(C)(C)C)N(CC1CCCO1)C(=O)c1snc(C(N)=O)c1N (stereo unspecified)	-3	nt	nt	-1	1	-4
COc1cccc(OCC(=O)N(Cc2nc(-c3ccc(Cl)cc3)no2)C(C)C)c1	-6	-18	-5	10*	1.1	-12
COc1ccccc1C(=O)Oc1cc(N)n(S(=O)(=O)c2ccc(C)cc2)n1	2	-6	45*	2	1	0
COc1ccc(C2CC(c3cccs3)=NN2C(=O)CSc2nc3ccccc3s2)cc1 (stereo unspecified)	-3	-37	5	6	1	2
COc1ccccc1NC(=O)C(NC(=O)OC(C)(C)C)C(C)OCc1ccccc1 (stereo unspecified)	-5	-49	-8	5	1	-6
CCCC(=O)C1C(=O)CC(CC(C)SCC)CC1=O (stereo unspecified)	-4	-36	97*	-1	1	9
COc1ccc(C(=O)NC(=S)NNC(=O)c2cnccn2)cc1OC	2	90*	-5	3	1	9
COC(=O)/C(=C1/Oc2ccc(C(C)(C)C)cc2S1)C(F)(F)F	1	-48	9	3	1	-18
COc1ccc(/C=C/C(=O)c2ccoc2)cc1	-3	-40	-14	0	1	-9
CCOC(=O)/C(C#N)=C1/C=C(C)NC(c2ccccc2O)=N1	-2	-34	-6	7	1	-12
Cc1ccc(S(=O)(=O)N(C)C)cc1NC(=O)COC(=O)/C=C/c1cnc2ccccc2n1	-5	nt	nt	8.9*	1.1	10
Cc1ccc(S(=O)(=O)NN2C(=O)/C(=C/c3cccn3C)SC2=S)cc1	29	-47	30*	5	0.7	24
NC(=O)c1cc2cc(Cl)ccc2oc1=Nc1cccc(C(F)(F)F)c1	-2	-32	4	5	1	-9
CCN1C(=O)/C(=C\N2CCCCCC2)SC1=S	-3	4	-14	1	1	-11
O=C(Nc1ccccc1)N1CCc2scc[n+]2-c2ccccc21	0	6	3	2	1	70*
Cc1nn(-c2ccccc2)c2c1C(c1ccc(O)c(O)c1)N1C(=N2)C(Nc2ccccc2)=Nc2ccccc21 (stereo unspecified)	7	-39	-6	0	0.9	1
Cc1ccc(Sc2nc3c(c(=O)[nH]c(=O)n3C)n2CCc2ccccc2)cc1	-7	-14	-7	3	1.1	-4
Cc1cc(C)n(CCC(=O)Nc2cccc(F)c2)n1	0	nt	nt	0	1	-4
Cc1[nH]c2ccc(-c3n[nH]c(=S)n3-c3ccc(Br)cc3)cc2c1C	-3	nt	nt	10*	1	-27
O=C(COc1ccc(Br)cc1Cl)NC(=O)NCc1ccccc1	-1	-32	7	8.8*	1	-1
Cn1cccc1-c1cc(C(=O)N/N=C/c2cccc(O)c2)[nH]n1	7	nt	nt	2	0.9	96*
N#Cc1c(-c2ccccc2)cc(C2CC2)nc1SCC(=O)O	6	-13	12	5	0.9	-3
COc1cccc(/C=N/NC(=O)CC(=O)NCCc2ccc(OC)c(OC)c2)c1	-8	13	-1	0	1.1	-11
CCN=C1S/C(=C\c2ccc(OC)c(OCC)c2)C(=O)N1CC	0	-23	0	3	1	-15
